Laboratory results published in ChEMBL document CHEMBL4251576, “Synthesis and biological evaluation of curcumin inspired imidazo[1,2-a]pyridine analogues as tubulin polymerization inhibitors” (Eur J Med Chem, 2018).
pIC50: −log10 of the molar value. Calls of active or inactive are those of the source. The calls are words filed in the database; no cut-off is given here.

Experiments:
HeLa = test: Cytotoxicity against human HeLa cells assessed as inhibition of cell viability after 48 hrs by MTT assay; assay type: functional, cell-based
Outline: (§1)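 Cells were seeded at 2.5‒5 x 10^3 per well in DMEM or RPMI with 10% FBS and grown 24 h at 37 °C under CO2. Compounds diluted in medium were added alongside vehicle control for 48 h. MTT (0.5 mg/mL) was added for 4 h, formazan dissolved in DMSO and absorbance read at 570 nm. IC50 is the concentration giving 50% loss of viability; mean ± SD of three experiments, each in triplicate.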

HGC-27 = test: Cytotoxicity against human HGC27 cells assessed as inhibition of cell viability after 48 hrs by MTT assay; assay type: functional, cell-based; conditions: HGC-27, 48 h; outline: as §1
NCI-H460 = test: Cytotoxicity against human NCI-H460 cells assessed as inhibition of cell viability after 48 hrs by MTT assay; assay type: functional, cell-based; conditions: NCI-H460, 48 h; outline: as §1
DU-145 [1] = test: Cytotoxicity against human DU145 cells assessed as inhibition of cell viability after 48 hrs by MTT assay; assay type: functional, cell-based; conditions: DU-145, 48 h; outline: as §1
PC-3 [2] = test: Cytotoxicity against human PC3 cells assessed as inhibition of cell viability after 48 hrs by MTT assay; assay type: functional, cell-based; conditions: PC-3, 48 h; outline: as §1
4T1 = test: Cytotoxicity against mouse 4T1 cells assessed as inhibition of cell viability after 48 hrs by MTT assay; assay type: functional, cell-based; conditions: 4T1, 48 h; outline: as §1
DU-145 [3] = test: Potency index, ratio of curcumin IC50 to test compound IC50 for human DU145 cells; assay type: functional
PC-3 [4] = test: Potency index, ratio of curcumin IC50 to test compound IC50 for human PC3 cells; assay type: functional
[5] = Selectivity index, ratio of IC50 for human RWPE1 cells to IC50 for human PC3 cells; assay type: toxicity; conditions: RWPE1 cells versus PC3 cells, read-out: Ratio IC50
Sus scrofa [6] = organism: Sus scrofa; test: Inhibition of tubulin polymerization in porcine brain at 10 uM after 60 mins by fluorescence assay relative to control
Outline: (§2)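 Cell-free kit assay using porcine brain tubulin (2 mg/mL) in 80 mM PIPES pH 6.9 with 2.0 mM MgCl2, 0.5 mM EGTA, 1.0 mM GTP and glycerol; compound at 10 µM final, nocodazole as positive control. Polymerization tracked over time as fluorescence of a reporter incorporated into microtubules (ex 360 nm, em 440 nm), with inhibition relative to control.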

[7] = (§3) Inhibition of tubulin polymerization in porcine brain at 10 uM after 60 mins by fluorescence assay; design: species or system Sus scrofa; outline: as §2
Sus scrofa [8] = organism: Sus scrofa; test: as §3; outline: as §2
PC-3 [9] = test: Cell cycle arrest in human PC3 cells assessed as accumulation at subG1 phase at 1 uM after 24 hrs by propidium iodide staining-based flow cytometric method (reference value: 0.38%); assay type: functional
PC-3 [10] = test: Cell cycle arrest in human PC3 cells assessed as accumulation at G0/G1 phase at 1 uM after 24 hrs by propidium iodide staining-based flow cytometric method (reference value: 58.41%); assay type: functional
PC-3 [11] = test: Cell cycle arrest in human PC3 cells assessed as accumulation at S phase at 1 uM after 24 hrs by propidium iodide staining-based flow cytometric method (reference value: 8.08%); assay type: functional
PC-3 [12] = test: Cell cycle arrest in human PC3 cells assessed as accumulation at G2/M phase at 1 uM after 24 hrs by propidium iodide staining-based flow cytometric method (reference value: 33.13%); assay type: functional
PC-3 [13] = test: Cell cycle arrest in human PC3 cells assessed as accumulation at subG1 phase at 2 uM after 24 hrs by propidium iodide staining-based flow cytometric method (reference value: 0.38%); assay type: functional
PC-3 [14] = test: Cell cycle arrest in human PC3 cells assessed as accumulation at G0/G1 phase at 2 uM after 24 hrs by propidium iodide staining-based flow cytometric method (reference value: 58.41%); assay type: functional
PC-3 [15] = test: Cell cycle arrest in human PC3 cells assessed as accumulation at S phase at 2 uM after 24 hrs by propidium iodide staining-based flow cytometric method (reference value: 8.08%); assay type: functional
PC-3 [16] = test: Cell cycle arrest in human PC3 cells assessed as accumulation at G2/M phase at 2 uM after 24 hrs by propidium iodide staining-based flow cytometric method (reference value: 33.13%); assay type: functional
PC-3 [17] = test: Induction of apoptosis in human PC3 cells assessed as chromatin condensation at 0.5 uM after 48 hrs by acridine orange/ethidium bromide staining-based fluorescence inverted microscopic method; assay type: functional, cell-based
Outline: (§4)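 PC-3 cells (25000/well) grown 24 h, then exposed 48 h to 0.5, 1 or 2 µM with DMSO control. After PBS wash, stained with acridine orange and ethidium bromide (10 µg/mL each) and imaged at once by fluorescence inverted microscopy (ex 488 nm, em 530 nm, 200x).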

PC-3 [18] = test: Induction of apoptosis in human PC3 cells assessed as appearance of horse-shoe shaped nuclei at 2 uM after 48 hrs by acridine orange/ethidium bromide staining-based fluorescence inverted microscopic method; assay type: functional, cell-based; outline: as §4
PC-3 [19] = test: Induction of apoptosis in human PC3 cells assessed as late apoptotic cells at 4 uM after 24 hrs by FITC-annexin V/propidium iodide staining-based flow cytometric method (reference value: 5.75%); assay type: functional
PC-3 [20] = test: Induction of apoptosis in human PC3 cells assessed as early apoptotic cells at 2 uM after 24 hrs by FITC-annexin V/propidium iodide staining-based flow cytometric method (reference value: 7.62%); assay type: functional
PC-3 [21] = test: Induction of apoptosis in human PC3 cells assessed as late apoptotic cells at 2 uM after 24 hrs by FITC-annexin V/propidium iodide staining-based flow cytometric method (reference value: 5.75%); assay type: functional
PC-3 [22] = test: Induction of apoptosis in human PC3 cells assessed as early apoptotic cells at 4 uM after 24 hrs by FITC-annexin V/propidium iodide staining-based flow cytometric method (reference value: 7.62%); assay type: functional
PC-3 [23] = test: Induction of apoptosis in human PC3 cells assessed as nuclei condensation at 1 to 2 uM after 48 hrs by DAPI staining-based fluorescence microscopic method; assay type: functional, cell-based
Outline: (§5)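 PC-3 cells (25000/well) adhered overnight, then treated 48 h at 1 or 2 µM. After PBS wash, fixed 20 min in 4% neutral buffered formalin, permeabilized 5 min with 0.2% Triton X, and stained 10 min at room temperature with DAPI (1 µg/mL). Nuclei viewed by fluorescence microscopy (ex 350 nm, em 460 nm, 200x).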

PC-3 [24] = test: Induction of apoptosis in human PC3 cells assessed as nuclei fragmentation at 1 to 2 uM after 48 hrs by DAPI staining-based fluorescence microscopic method; assay type: functional, cell-based; outline: as §5
PC-3 [25] = test: Induction of apoptosis in human PC3 cells assessed as appearance of horse-shoe shaped nuclei at 1 to 2 uM after 48 hrs by DAPI staining-based fluorescence microscopic method; assay type: functional, cell-based; outline: as §5
PC-3 [26] = test: Induction of mitochondrial membrane depolarization in human PC3 cells at 4 uM after 24 hrs by JC1 staining-based flow cytometric method (reference value: 11.9%); assay type: functional
PC-3 [27] = test: Induction of reactive oxygen species formation in human PC3 cells at 1 to 2 uM after 6 hrs by DCFDA staining-based flow cytometric method; assay type: functional, cell-based
Outline: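 PC-3 cells at 1 x 10^5 cells/mL adhered overnight, then exposed to 1 or 2 µM. Medium replaced with DCFDA (10 µM) for 0.5 h at room temperature in the dark; fluorescence read by flow cytometry (ex 488 nm, em 530 nm). Mean ± SEM of three experiments, one-way ANOVA with Dunnett's test.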

Question: With COc1cc(OC)c(/C=C/C(=O)/C=C/c2nc3ccccn3c2-c2ccc(F)c(F)c2)c(OC)c1 as the compound, how does the pIC50 (HeLa) read?
Answer: 5.60

Question: And the pIC50 (HGC-27)?
Answer: 5.66

Question: And the pIC50 (NCI-H460)?
Answer: 5.58

Question: What about the pIC50 (DU-145 [1]) of the same compound?
Answer: 5.53

Question: What about the pIC50 (PC-3 [2]) of the same compound?
Answer: 5.68

Question: What about the pIC50 (4T1) of the same compound?
Answer: 5.77

Question: What about the “Ratio IC50” value (DU-145 [3]) of the same compound?
Answer: 11.1

Question: What about the “Ratio IC50” value (PC-3 [4]) of the same compound?
Answer: 8.9

Question: What about the selectivity ratio [5] of the same compound?
Answer: 2

Question: And the inhibition (Sus scrofa [6])?
Answer: 51.8%

Question: And the pIC50 [7]?
Answer: 5.07

Question: And the inhibition (Sus scrofa [8])?
Answer: Dose-dependent effect

Question: And the Activity (PC-3 [9])?
Answer: 0.57%

Question: What about the Activity (PC-3 [10]) of the same compound?
Answer: 44.87%

Question: What about the Activity (PC-3 [11]) of the same compound?
Answer: 9.97%

Question: And the Activity (PC-3 [12])?
Answer: 44.65%

Question: And the Activity (PC-3 [13])?
Answer: 0.74%

Question: And the Activity (PC-3 [14])?
Answer: 32.66%

Question: What about the Activity (PC-3 [15]) of the same compound?
Answer: 0.76%

Question: And the Activity (PC-3 [16])?
Answer: 55.84%

Question: What about the Activity (PC-3 [17]) of the same compound?
Answer: Active

Question: What about the Activity (PC-3 [18]) of the same compound?
Answer: Active

Question: What about the Activity (PC-3 [19]) of the same compound?
Answer: 48.34%

Question: And the Activity (PC-3 [20])?
Answer: 3.4%

Question: And the Activity (PC-3 [21])?
Answer: 27.94%

Question: What about the Activity (PC-3 [22]) of the same compound?
Answer: 7.3%

Question: And the Activity (PC-3 [23])?
Answer: Active

Question: What about the Activity (PC-3 [24]) of the same compound?
Answer: Active

Question: What about the Activity (PC-3 [25]) of the same compound?
Answer: Active

Question: What about the Activity (PC-3 [26]) of the same compound?
Answer: 52.3%

Question: And the Activity (PC-3 [27])?
Answer: Active
